Data from ChEMBL document CHEMBL4321830, “A Chemical-Intervention Strategy To Circumvent Peptide Hydrolysis by d-Stereoselective Peptidases” (J Med Chem, 2019).
The source made the active and inactive calls. No cut-off for these calls is given here. Where a SMILES comes first, the peptide text is derived from it. [ ]: non-standard residue; d: D form. The star is where a group is joined. d(aIle) = CC[C@H](C)[C@@H](N)C(=O)O; NMeF = CN[C@@H](Cc1ccccc1)C(=O)O; dDab = NCC[C@@H](N)C(=O)O; Octanoyl = CCCCCCCC(=O)*; Dab = NCC[C@H](N)C(=O)O; Aib = CC(C)(N)C(=O)O; Sar = CNCC(=O)O

Tests used:
Staphylococcus aureus = experiment: Antibacterial activity against Staphylococcus aureus NCTC 10788 assessed as bacterial growth inhibition by microbroth dilution method; assay type: functional
D-peptidase TriF = experiment: Substrate activity at Paenibacillus polymyxa CICC10580 D-peptidase TriF expressed in Escherichia coli BL21 assessed as enzyme-mediated compound hydrolysis at 50 uM incubated for 24 hrs by UPLC-MS analysis; assay type: ADME; details: read-out: Activity
Method in brief: (§1)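 His-purified (Ni-NTA) enzyme from IPTG-induced E. coli BL21 (200 μM IPTG after 15 °C hold). Substrate 50 μM with BogQ 20 nM for 1 h or TriFpep 200 nM for 24 h, 37 °C, in 25% PBS pH 7.4. Quenched with cold methanol, cleavage ratio by UPLC–MS at end point; two independent experiments.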

Escherichia coli [1] = experiment: Antibacterial activity against Escherichia coli NCTC 12241 assessed as bacterial growth inhibition by microbroth dilution method; assay type: functional
D-peptidase BogQ = experiment: Substrate activity at bacterial D-peptidase BogQ expressed in Escherichia coli BL21 assessed as enzyme-mediated compound hydrolysis at 50 uM incubated for 1 hr by UPLC-MS analysis; assay type: ADME; details: bacteria; read-out: Activity; method in brief: as §1
[2] = Hemolytic activity in sheep erythrocytes assessed as hemolysis at 200 ug/ml incubated for 30 by spectrophotometry relative to control; assay type: ADME, cell-based, Ovis aries, Erythrocyte; details: read-out: Activity
Method in brief: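 Defibrinated sheep blood washed four times in PBS, resuspended, mixed 1:1 with peptide in PBS (200 μg/mL in well before mixing); 30 min, 37 °C. Diluted, centrifuged, supernatant absorbance at 415 nm. Percent hemolysis relative to 0.1% Triton X-100, PBS blank; triplicate, two independent experiments averaged.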

Escherichia coli [3] = experiment: Binding affinity to Escherichia coli NCTC 12241 lipid 2 assessed as formation of zone of inhibition at 60 uM incubated for 16 hrs by spot-on-lawn assay
Method in brief: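 E. coli NCTC 12241 suspended to OD600 ~1.0 in MHB, mixed into molten 0.75% MH soft agar and poured over 1.5% MHA. Peptide (final 60 μM) preincubated at 37 °C with 7 equiv chemically synthesized Gram-positive lipid II, 10 μL spotted alongside peptide alone; 16 h, 37 °C. Loss of inhibition zone indicates lipid II sequestration.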

| Compound | MIC (Staphylococcus aureus) [µg/mL] | metabolised at 24 h, 50 µM (D-peptidase TriF) [%] | MIC (Escherichia coli [1]) [µg/mL] | metabolised at 1 h, 50 µM (D-peptidase BogQ) [%] | hemolysis at 0.5 h, 200 ug/ml [2] [%] | Activity (Escherichia coli [3]) |
| --- | --- | --- | --- | --- | --- | --- |
| CCCCCCCC(=O)N[C@@H](C(=O)N[C@H](CCN)C(=O)NCC(=O)N[C@H](CO)C(=O)N[C@H](Cc1c[nH]c2ccccc12)C(=O)N(C)CC(=O)N[C@@H](CCN)C(=O)N[C@H](CCN)C(=O)N[C@@](C)(Cc1ccccc1)C(=O)N[C@@H](CCC(=O)O)C(=O)N[C@H](C(=O)N[C@@H](C(=O)N[C@@H](C)C(=O)O)C(C)C)C(C)C)C(C)C | > 50 | 0 | > 50 | 39 |  |  |
| CCCCCCCC(=O)N[C@@H](C(=O)N[C@H](CCN)C(=O)NCC(=O)N[C@H](CO)C(=O)N[C@H](Cc1c[nH]c2ccccc12)C(=O)N[C@@H](CO)C(=O)N[C@@H](CCN)C(=O)N[C@H](CCN)C(=O)N[C@@](C)(Cc1ccccc1)C(=O)N[C@@H](CCC(=O)O)C(=O)N[C@H](C(=O)N[C@@H](C(=O)N[C@@H](C)C(=O)O)C(C)C)C(C)C)C(C)C | > 50 |  | > 50 | 39 |  |  |
| CCCCCCCC(=O)N[C@@H](C(=O)N[C@H](CCN)C(=O)NCC(=O)N[C@H](CO)C(=O)N[C@H](Cc1c[nH]c2ccccc12)C(=O)N(C)CC(=O)N[C@@H](CCN)C(=O)N[C@H](CCN)C(=O)N[C@@](C)(Cc1ccccc1)C(=O)N[C@@H](CCC(=O)O)C(=O)N[C@H](C(=O)N[C@@H](C(=O)N[C@@H](C)C(=O)O)[C@@H](C)CC)C(C)C)C(C)C | > 50 | 0 | > 50 | 40 |  |  |
| CCCCCCCC(=O)N[C@@H](C(=O)N[C@@H](CCN)C(=O)NCC(=O)N[C@H](CO)C(=O)N[C@H](Cc1c[nH]c2ccccc12)C(=O)N[C@@H](CO)C(=O)N[C@@H](CCN)C(=O)N[C@H](CCN)C(=O)N[C@@H](Cc1ccccc1)C(=O)N[C@@H](CCC(=O)O)C(=O)N[C@H](C(=O)N[C@@H](C(=O)N[C@@H](C)C(=O)O)C(C)C)C(C)C)C(C)C (Octanoyl-[dV][Dab]G[dS][dW]S[Dab][dDab]FEV[dV]A-OH) | > 50 |  | > 50 | 60 |  |  |
| CCCCCCCC(=O)N[C@@H](C(=O)N[C@H](C)C(=O)NCC(=O)N[C@H](CO)C(=O)N[C@H](Cc1c[nH]c2ccccc12)C(=O)N(C)CC(=O)N[C@@H](CCN)C(=O)N[C@H](CCN)C(=O)N(C)[C@@H](Cc1ccccc1)C(=O)N[C@@H](CCC(=O)O)C(=O)N[C@H](C(=O)N[C@@H](C(=O)N[C@@H](C)C(=O)O)C(C)C)C(C)C)C(C)C (Octanoyl-[dV][dA]G[dS][dW][Sar][Dab][dDab][NMeF]EV[dV]A-OH) | > 50 | 0 | > 50 | 11 |  |  |
| CCCCCCCC(=O)N[C@@H](C(=O)N[C@H](CCN)C(=O)NCC(=O)N[C@H](CO)C(=O)N[C@H](Cc1c[nH]c2ccccc12)C(=O)N[C@@H](CO)C(=O)N[C@@H](CCN)C(=O)N[C@H](CCN)C(=O)N[C@@H](Cc1ccccc1)C(=O)N[C@@H](CCC(=O)O)C(=O)N[C@H](C(=O)N[C@@H](C(=O)N[C@@H](C)C(=O)O)C(C)C)C(C)C)C(C)C (Octanoyl-[dV][dDab]G[dS][dW]S[Dab][dDab]FEV[dV]A-OH) | 50 | 100 | 1.56 | > 90 | 53 |  |
| CCCCCCCC(=O)N[C@@H](C(=O)N[C@H](CCN)C(=O)NCC(=O)N[C@H](CO)C(=O)N[C@H](Cc1c[nH]c2ccccc12)C(=O)N[C@@H](CO)C(=O)N[C@@H](CCN)C(=O)N[C@H](CCN)C(=O)N(C)[C@@H](Cc1ccccc1)C(=O)N[C@@H](CCC(=O)O)C(=O)N[C@H](C(=O)N[C@@H](C(=O)N[C@@H](C)C(=O)O)C(C)C)C(C)C)C(C)C (Octanoyl-[dV][dDab]G[dS][dW]S[Dab][dDab][NMeF]EV[dV]A-OH) | > 50 |  | 6.25 | 15 | 30 | Active |
| CCCCCCCC(=O)N[C@@H](C(=O)N[C@H](CCN)C(=O)NCC(=O)N[C@H](CO)C(=O)N[C@H](Cc1c[nH]c2ccccc12)C(=O)NC(C)(C)C(=O)N[C@@H](CCN)C(=O)N[C@H](CCN)C(=O)N[C@@H](Cc1ccccc1)C(=O)N[C@@H](CCC(=O)O)C(=O)N[C@H](C(=O)N[C@@H](C(=O)N[C@@H](C)C(=O)O)C(C)C)C(C)C)C(C)C (Octanoyl-[dV][dDab]G[dS][dW][Aib][Dab][dDab]FEV[dV]A-OH) | > 50 | 0 | 3.13 |  |  |  |
| CCCCCCCC(=O)N[C@@H](C(=O)N[C@H](CCN)C(=O)NCC(=O)N[C@H](CO)C(=O)N[C@H](Cc1c[nH]c2ccccc12)C(=O)N(C)CC(=O)N[C@@H](CCN)C(=O)N[C@H](CCN)C(=O)N[C@@H](Cc1ccccc1)C(=O)N[C@@H](CCC(=O)O)C(=O)N[C@H](C(=O)N[C@@H](C(=O)N[C@@H](C)C(=O)O)C(C)C)C(C)C)C(C)C (Octanoyl-[dV][dDab]G[dS][dW][Sar][Dab][dDab]FEV[dV]A-OH) | > 50 | 0 | 3.13 |  | 38 | Active |
| CCCCCCCC(=O)N[C@@H](C(=O)N[C@H](CCN)C(=O)NCC(=O)N[C@H](CO)C(=O)N[C@H](Cc1c[nH]c2ccccc12)C(=O)N(C)CC(=O)N[C@@H](CCN)C(=O)N[C@H](CCN)C(=O)N(C)[C@@H](Cc1ccccc1)C(=O)N[C@@H](CCC(=O)O)C(=O)N[C@H](C(=O)N[C@@H](C(=O)N[C@@H](C)C(=O)O)[C@@H](C)CC)C(C)C)C(C)C (Octanoyl-[dV][dDab]G[dS][dW][Sar][Dab][dDab][NMeF]EV[d(aIle)]A-OH) | > 50 | 0 | 3.13 | 46 |  |  |
| CCCCCCCC(=O)N[C@@H](C(=O)N[C@H](CCN)C(=O)NCC(=O)N[C@H](CO)C(=O)N[C@H](Cc1c[nH]c2ccccc12)C(=O)N(C)CC(=O)N[C@@H](CCN)C(=O)N[C@H](CCN)C(=O)N(C)[C@@H](Cc1ccccc1)C(=O)N[C@@H](CCC(=O)O)C(=O)N[C@H](C(=O)N[C@@H](C(=O)N[C@@H](C)C(=O)O)C(C)C)C(C)C)C(C)C (Octanoyl-[dV][dDab]G[dS][dW][Sar][Dab][dDab][NMeF]EV[dV]A-OH) | > 50 | 0 | 6.25 | 43 | 60 to 78 | Active |
| CCCCCCCC(=O)N[C@@H](C(=O)N[C@H](CCN)C(=O)NC(C)(C)C(=O)N[C@H](CO)C(=O)N[C@H](Cc1c[nH]c2ccccc12)C(=O)N[C@@H](CO)C(=O)N[C@@H](CCN)C(=O)N[C@H](CCN)C(=O)N[C@@H](Cc1ccccc1)C(=O)N[C@@H](CCC(=O)O)C(=O)N[C@H](C(=O)N[C@@H](C(=O)N[C@@H](C)C(=O)O)C(C)C)C(C)C)C(C)C (Octanoyl-[dV][dDab][Aib][dS][dW]S[Dab][dDab]FEV[dV]A-OH) | > 50 |  | > 50 | > 90 |  |  |
| CCCCCCCC(=O)N[C@@H](C(=O)N[C@H](CCN)C(=O)NC(C)(C)C(=O)N[C@H](CO)C(=O)N[C@H](Cc1c[nH]c2ccccc12)C(=O)N[C@@H](CO)C(=O)N[C@@H](CCN)C(=O)N[C@H](CCN)C(=O)N(C)[C@@H](Cc1ccccc1)C(=O)N[C@@H](CCC(=O)O)C(=O)N[C@H](C(=O)N[C@@H](C(=O)N[C@@H](C)C(=O)O)C(C)C)C(C)C)C(C)C (Octanoyl-[dV][dDab][Aib][dS][dW]S[Dab][dDab][NMeF]EV[dV]A-OH) | > 50 |  | > 50 | < 5 |  |  |
| CCCCCCCC(=O)N[C@@H](C(=O)N[C@H](CCN)C(=O)N(C)CC(=O)N[C@H](CO)C(=O)N[C@H](Cc1c[nH]c2ccccc12)C(=O)N[C@@H](CO)C(=O)N[C@@H](CCN)C(=O)N[C@H](CCN)C(=O)N[C@@H](Cc1ccccc1)C(=O)N[C@@H](CCC(=O)O)C(=O)N[C@H](C(=O)N[C@@H](C(=O)N[C@@H](C)C(=O)O)C(C)C)C(C)C)C(C)C (Octanoyl-[dV][dDab][Sar][dS][dW]S[Dab][dDab]FEV[dV]A-OH) | > 50 |  | > 50 | > 90 |  |  |
| CCCCCCCC(=O)N[C@@H](C(=O)N[C@H](CCN)C(=O)N(C)CC(=O)N[C@H](CO)C(=O)N[C@H](Cc1c[nH]c2ccccc12)C(=O)N[C@@H](CO)C(=O)N[C@@H](CCN)C(=O)N[C@H](CCN)C(=O)N(C)[C@@H](Cc1ccccc1)C(=O)N[C@@H](CCC(=O)O)C(=O)N[C@H](C(=O)N[C@@H](C(=O)N[C@@H](C)C(=O)O)C(C)C)C(C)C)C(C)C (Octanoyl-[dV][dDab][Sar][dS][dW]S[Dab][dDab][NMeF]EV[dV]A-OH) | > 50 |  | > 50 | < 5 |  |  |
| CCCCCCCC(=O)N[C@@H](C(=O)N[C@@H](C(=O)NCC(=O)N[C@H](CO)C(=O)N[C@H](Cc1c[nH]c2ccccc12)C(=O)N(C)CC(=O)N[C@@H](CCN)C(=O)N[C@H](CCN)C(=O)N(C)[C@@H](Cc1ccccc1)C(=O)N[C@@H](CCC(=O)O)C(=O)N[C@H](C(=O)N[C@@H](C(=O)N[C@@H](C)C(=O)O)C(C)C)C(C)C)C(C)C)C(C)C (Octanoyl-[dV][dV]G[dS][dW][Sar][Dab][dDab][NMeF]EV[dV]A-OH) | > 50 | 0 | > 50 | 12 |  |  |
